Calls of active or inactive are those of the source. The rule behind the calls is not given here.
Tested on: Ishikawa
Assay: Antiproliferative activity against human Ishikawa cells after 48 hrs by MTT assay
Type: functional, cell-based
Details: not given
Method in brief: (§1)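 Cells grown in RPMI1640 with 10% FBS and penicillin/streptomycin at 37 °C, 5% CO2. Seeded at 1 × 10^5/mL, grown 24 h, then exposed to compound at 1 × 10^-4 to 1 × 10^-7 mol/L for 48 h. Controls received medium with 1% DMSO. MTT 4 h, formazan dissolved in DMSO, absorbance at 490 nm; IC50 derived.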

SMILES	IC50
COc1ccc2c(c1)CC[C@@H]1[C@@H]2[C@H](OC(=O)c2ccc(NC(=O)CN3CCN(C)CC3)cc2)C[C@]2(C)[C@@H](OC)CC[C@@H]12	7.52 µM
COCOc1ccc2c(c1)CC[C@@H]1[C@@H]2[C@H](OC(=O)c2ccc(NC(=O)CN3CCN(C)CC3)cc2)C[C@]2(C)[C@@H](OCOC)CC[C@@H]12	7.75 µM
COc1ccc2c(c1)CC[C@@H]1[C@@H]2[C@H](OC(=O)c2ccc(NC(=O)CN3CCCC3)cc2)C[C@]2(C)[C@@H](OC)CC[C@@H]12	4.79 µM

Tested on: MCF7
Assay: Cell cycle arrest in human MCF7 cells assessed as G0/G1 phase accumulation at 1 uM after 6 hrs by propidium iodide staining based flow cytometry (reference value: 42.62%)
Type: functional
Details: not given
Method in brief: (§2)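 MCF-7 cells plated at 3 × 10^5 per well and left overnight, then treated in serum-free medium with a DMSO reference control. Cells fixed in 70% ice-cold ethanol, washed in PBS, stained with propidium iodide at 4 °C. Flow cytometry gave percentages in G1, S and G2/M phases. Mean ± SEM of three independent experiments.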

SMILES	Activity
COCOc1ccc2c(c1)CC[C@@H]1[C@@H]2[C@H](OC(=O)c2ccc(NC(=O)CN3CCN(C)CC3)cc2)C[C@]2(C)[C@@H](OCOC)CC[C@@H]12	21.47%

Tested on: MCF7
Assay: Cell cycle arrest in human MCF7 cells assessed as G2/M phase accumulation after 6 hrs by propidium iodide staining based flow cytometry
Type: functional
Details: not given
Method in brief: as §2

SMILES	Activity
COCOc1ccc2c(c1)CC[C@@H]1[C@@H]2[C@H](OC(=O)c2ccc(NC(=O)CN3CCN(C)CC3)cc2)C[C@]2(C)[C@@H](OCOC)CC[C@@H]12	Dose-dependent effect

Tested on: Chorioallantoic membrane
Assay: In vivo antiangiogenic activity in chicken fertilized egg chorioallantoic membrane after 72 hrs
Type: functional, organism-based
Details: Gallus gallus
Method in brief: (§3)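 Fertilized eggs incubated 7 days at 37 °C, 5% CO2, with saturated humidity. A ~1 cm2 shell window exposed the CAM. Compounds in DMSO were applied on sterile methyl cellulose filter papers placed on the CAM, with PBS as blank. Window taped shut, eggs incubated 72 h at 37 °C, 60% relative humidity.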

SMILES	Activity
COCOc1ccc2c(c1)CC[C@@H]1[C@@H]2[C@H](OC(=O)c2ccc(NC(=O)CN3CCN(C)CC3)cc2)C[C@]2(C)[C@@H](OCOC)CC[C@@H]12	Dose-dependent effect

Tested on: MCF7
Assay: Effect on AIM2 mRNA expression in human MCF7 cells at 0.5 to 2 uM by RT-PCR method
Type: functional, cell-based
Details: not given
Method in brief: (§4)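 AIM2 mRNA, an ER-independent reference transcript, measured in treated MCF-7 cells by real-time PCR. Normalized to GAPDH and quantified by the ΔΔCT method. Mean ± SD, n = 3.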

SMILES	Activity
COCOc1ccc2c(c1)CC[C@@H]1[C@@H]2[C@H](OC(=O)c2ccc(NC(=O)CN3CCN(C)CC3)cc2)C[C@]2(C)[C@@H](OCOC)CC[C@@H]12	inactive

Tested on: MCF7
Assay: Cell cycle arrest in human MCF7 cells assessed as G0/G1 phase accumulation at 2 uM after 6 hrs by propidium iodide staining based flow cytometry (reference value: 42.62%)
Type: functional
Details: not given
Method in brief: as §2

SMILES	Activity
COCOc1ccc2c(c1)CC[C@@H]1[C@@H]2[C@H](OC(=O)c2ccc(NC(=O)CN3CCN(C)CC3)cc2)C[C@]2(C)[C@@H](OCOC)CC[C@@H]12	14.63%

Tested on: PC-3
Assay: Antiproliferative activity against human PC3 cells after 48 hrs by MTT assay
Type: functional, cell-based
Details: PC-3, 48 h
Method in brief: as §1

SMILES	IC50
COc1ccc2c(c1)CC[C@@H]1[C@@H]2[C@H](OC(=O)c2ccc(NC(=O)CN3CCN(C)CC3)cc2)C[C@]2(C)[C@@H](OC)CC[C@@H]12	18.1 µM
COCOc1ccc2c(c1)CC[C@@H]1[C@@H]2[C@H](OC(=O)c2ccc(NC(=O)CN3CCN(C)CC3)cc2)C[C@]2(C)[C@@H](OCOC)CC[C@@H]12	2.85 µM
COc1ccc2c(c1)CC[C@@H]1[C@@H]2[C@H](OC(=O)c2ccc(NC(=O)CN3CCCC3)cc2)C[C@]2(C)[C@@H](OC)CC[C@@H]12	10.6 µM

Tested on: MCF7
Assay: Cell cycle arrest in human MCF7 cells assessed as G2/M phase accumulation at 1 uM after 6 hrs by propidium iodide staining based flow cytometry (reference value: 22.46%)
Type: functional
Details: not given
Method in brief: as §2

SMILES	Activity
COCOc1ccc2c(c1)CC[C@@H]1[C@@H]2[C@H](OC(=O)c2ccc(NC(=O)CN3CCN(C)CC3)cc2)C[C@]2(C)[C@@H](OCOC)CC[C@@H]12	41.9%

Tested on: MCF7
Assay: Effect on AIM2 mRNA expression in human MCF7 cells at 2 uM by RT-PCR method
Type: functional, cell-based
Details: not given
Method in brief: as §4

SMILES	Activity
CC/C(=C(\c1ccccc1)c1ccc(OCCN(C)C)cc1)c1ccccc1 [TAMOXIFEN]	inactive

Tested on: Chorioallantoic membrane
Assay: In vivo antiangiogenic activity in chicken fertilized egg chorioallantoic membrane at 40 uM after 72 hrs
Type: functional, organism-based
Details: Gallus gallus
Method in brief: as §3

SMILES	Activity
COCOc1ccc2c(c1)CC[C@@H]1[C@@H]2[C@H](OC(=O)c2ccc(NC(=O)CN3CCN(C)CC3)cc2)C[C@]2(C)[C@@H](OCOC)CC[C@@H]12	Active

Tested on: MCF7
Assay: Antiproliferative activity against human MCF7 cells after 48 hrs by MTT assay
Type: functional, cell-based
Details: MCF7, 48 h
Method in brief: as §1

SMILES	IC50
COc1ccc2c(c1)CC[C@@H]1[C@@H]2[C@H](OC(=O)c2ccc(NC(=O)CN3CCN(C)CC3)cc2)C[C@]2(C)[C@@H](OC)CC[C@@H]12	12.9 µM
COCOc1ccc2c(c1)CC[C@@H]1[C@@H]2[C@H](OC(=O)c2ccc(NC(=O)CN3CCN(C)CC3)cc2)C[C@]2(C)[C@@H](OCOC)CC[C@@H]12	4.06 µM
COc1ccc2c(c1)CC[C@@H]1[C@@H]2[C@H](OC(=O)c2ccc(NC(=O)CN3CCCC3)cc2)C[C@]2(C)[C@@H](OC)CC[C@@H]12	13.7 µM

Target: T1, Estrogen receptor (Homo sapiens) (UniProt P03372)
T1 sequence (whole entry): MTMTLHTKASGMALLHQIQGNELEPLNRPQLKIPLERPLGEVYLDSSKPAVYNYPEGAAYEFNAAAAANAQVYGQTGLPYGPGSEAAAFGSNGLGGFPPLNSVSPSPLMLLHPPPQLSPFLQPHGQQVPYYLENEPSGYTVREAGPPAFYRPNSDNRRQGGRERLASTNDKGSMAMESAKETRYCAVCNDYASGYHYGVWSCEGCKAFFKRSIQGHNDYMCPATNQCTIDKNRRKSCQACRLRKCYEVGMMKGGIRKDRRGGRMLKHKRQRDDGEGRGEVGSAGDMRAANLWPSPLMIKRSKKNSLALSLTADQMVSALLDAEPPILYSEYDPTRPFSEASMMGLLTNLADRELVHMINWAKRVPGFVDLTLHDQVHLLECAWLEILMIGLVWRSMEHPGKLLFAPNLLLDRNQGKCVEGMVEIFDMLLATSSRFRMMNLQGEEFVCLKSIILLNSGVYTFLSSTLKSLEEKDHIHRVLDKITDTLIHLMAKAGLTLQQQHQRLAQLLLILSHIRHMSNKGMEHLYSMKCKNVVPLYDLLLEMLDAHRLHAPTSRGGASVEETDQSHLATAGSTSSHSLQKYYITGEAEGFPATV
Assay: Inhibition of estrogen receptor in human MCF7 cells assessed as inhibition of estradiol-induced PgR mRNA expression by RT-PCR method relative to control
Type: cell-based
Details: not given
Method in brief: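 MCF-7 cells stimulated with 10 nM E2 and co-treated with compound. PgR mRNA measured by real-time PCR, normalized to GAPDH and quantified by the ΔΔCT method. The 10 nM E2 level was set as 100%. Mean ± SD, n = 3.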

SMILES	inhibition
COCOc1ccc2c(c1)CC[C@@H]1[C@@H]2[C@H](OC(=O)c2ccc(NC(=O)CN3CCN(C)CC3)cc2)C[C@]2(C)[C@@H](OCOC)CC[C@@H]12	Dose-dependent effect

Tested on: MCF7
Assay: Cell cycle arrest in human MCF7 cells assessed as S phase accumulation at 2 uM after 6 hrs by propidium iodide staining based flow cytometry (reference value: 33.14%)
Type: functional
Details: not given
Method in brief: as §2

SMILES	Activity
COCOc1ccc2c(c1)CC[C@@H]1[C@@H]2[C@H](OC(=O)c2ccc(NC(=O)CN3CCN(C)CC3)cc2)C[C@]2(C)[C@@H](OCOC)CC[C@@H]12	34.57%

Tested on: HepG2
Assay: Antiproliferative activity against human HepG2 cells after 48 hrs by MTT assay
Type: functional, cell-based
Details: HepG2, 48 h
Method in brief: as §1

SMILES	IC50
COc1ccc2c(c1)CC[C@@H]1[C@@H]2[C@H](OC(=O)c2ccc(NC(=O)CN3CCN(C)CC3)cc2)C[C@]2(C)[C@@H](OC)CC[C@@H]12	8.12 µM
COCOc1ccc2c(c1)CC[C@@H]1[C@@H]2[C@H](OC(=O)c2ccc(NC(=O)CN3CCN(C)CC3)cc2)C[C@]2(C)[C@@H](OCOC)CC[C@@H]12	2.73 µM
COc1ccc2c(c1)CC[C@@H]1[C@@H]2[C@H](OC(=O)c2ccc(NC(=O)CN3CCCC3)cc2)C[C@]2(C)[C@@H](OC)CC[C@@H]12	8.64 µM

Tested on: HUVEC
Assay: Antiproliferative activity against HUVEC after 48 hrs by MTT assay
Type: functional, cell-based
Details: Homo sapiens
Method in brief: as §1

SMILES	IC50
COc1ccc2c(c1)CC[C@@H]1[C@@H]2[C@H](OC(=O)c2ccc(NC(=O)CN3CCN(C)CC3)cc2)C[C@]2(C)[C@@H](OC)CC[C@@H]12	5.88 µM
COCOc1ccc2c(c1)CC[C@@H]1[C@@H]2[C@H](OC(=O)c2ccc(NC(=O)CN3CCN(C)CC3)cc2)C[C@]2(C)[C@@H](OCOC)CC[C@@H]12	5.23 µM
COc1ccc2c(c1)CC[C@@H]1[C@@H]2[C@H](OC(=O)c2ccc(NC(=O)CN3CCCC3)cc2)C[C@]2(C)[C@@H](OC)CC[C@@H]12	3.69 µM

Tested on: MCF7
Assay: Cell cycle arrest in human MCF7 cells assessed as S phase accumulation at 1 uM after 6 hrs by propidium iodide staining based flow cytometry (reference value: 33.14%)
Type: functional
Details: not given
Method in brief: as §2

SMILES	Activity
COCOc1ccc2c(c1)CC[C@@H]1[C@@H]2[C@H](OC(=O)c2ccc(NC(=O)CN3CCN(C)CC3)cc2)C[C@]2(C)[C@@H](OCOC)CC[C@@H]12	34.82%

Tested on: Ishikawa
Assay: Antiproliferative activity against human Ishikawa cells assessed as suppression of proliferation at 10 uM after 48 hrs by MTT assay relative to control
Type: functional
Details: not given

SMILES	Activity
COc1ccc2c(c1)CC[C@@H]1[C@@H]2[C@H](OC(=O)c2ccc(NC(=O)CN3CCN(C)CC3)cc2)C[C@]2(C)[C@@H](OC)CC[C@@H]12	Active
COCOc1ccc2c(c1)CC[C@@H]1[C@@H]2[C@H](OC(=O)c2ccc(NC(=O)CN3CCN(C)CC3)cc2)C[C@]2(C)[C@@H](OCOC)CC[C@@H]12	Active
CC/C(=C(\c1ccccc1)c1ccc(OCCN(C)C)cc1)c1ccccc1 [TAMOXIFEN]	-60.1%
COc1ccc2c(c1)CC[C@@H]1[C@@H]2[C@H](OC(=O)c2ccc(NC(=O)CN3CCCC3)cc2)C[C@]2(C)[C@@H](OC)CC[C@@H]12	Active

Tested on: MCF7
Assay: Cell cycle arrest in human MCF7 cells assessed as G2/M phase accumulation at 2 uM after 6 hrs by propidium iodide staining based flow cytometry (reference value: 22.46%)
Type: functional
Details: not given
Method in brief: as §2

SMILES	Activity
COCOc1ccc2c(c1)CC[C@@H]1[C@@H]2[C@H](OC(=O)c2ccc(NC(=O)CN3CCN(C)CC3)cc2)C[C@]2(C)[C@@H](OCOC)CC[C@@H]12	51.41%
